Positions count from the first letter of the chain named. pIC50: −log10 of the molar value. Calls of active or inactive are those of the source. The calls are words filed in the database; no cut-off is given here.
What was measured:
[1] = target: T1, Aldo-keto reductase family 1 member C3 (Homo sapiens) (UniProt P42330); experiment: Inhibition of recombinant AKR1C3 using 1-acenaphthenol as substrate at 10 uM by spectrophotometry
T1 sequence (whole entry): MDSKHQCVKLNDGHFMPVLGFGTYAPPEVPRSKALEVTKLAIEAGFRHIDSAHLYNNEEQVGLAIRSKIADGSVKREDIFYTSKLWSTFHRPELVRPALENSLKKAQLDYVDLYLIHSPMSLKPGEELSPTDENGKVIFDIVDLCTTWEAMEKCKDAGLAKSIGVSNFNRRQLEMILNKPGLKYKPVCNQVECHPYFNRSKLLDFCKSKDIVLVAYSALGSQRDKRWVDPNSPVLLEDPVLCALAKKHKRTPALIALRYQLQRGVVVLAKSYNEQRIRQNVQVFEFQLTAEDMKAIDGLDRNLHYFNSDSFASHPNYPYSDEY
Outline: (§1)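 Oxidation of 1-acenaphthenol was run with 2.3 mM NAD+ in 100 mM phosphate pH 9.0 containing 0.005% Triton X-114 and 5% DMSO. Substrate/enzyme were 30 µM/0.1 µM for AKR1C1, 60 µM/0.3 µM for AKR1C2 and 100 µM/1.5 µM for AKR1C3. NADH rise was read at 340 nm from initial velocities. […] Mean of two experiments.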

[2] = target: T2, Aldo-keto reductase family 1 member C1 (Homo sapiens, UniProt Q04828); experiment: Inhibition of recombinant AKR1C1 using 1-acenaphthenol as substrate by spectrophotometry; outline: as §1
T2 sequence (Q04828 whole entry): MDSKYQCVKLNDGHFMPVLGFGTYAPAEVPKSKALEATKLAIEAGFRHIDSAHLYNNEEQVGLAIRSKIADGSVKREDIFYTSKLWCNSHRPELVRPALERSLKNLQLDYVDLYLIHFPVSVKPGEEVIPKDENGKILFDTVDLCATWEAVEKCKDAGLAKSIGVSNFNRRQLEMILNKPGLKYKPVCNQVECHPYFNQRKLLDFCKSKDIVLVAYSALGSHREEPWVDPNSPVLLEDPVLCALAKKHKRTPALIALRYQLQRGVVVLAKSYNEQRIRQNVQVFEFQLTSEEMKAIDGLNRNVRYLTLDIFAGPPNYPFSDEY

[3] = target: T3, Aldo-keto reductase family 1 member C2 (Homo sapiens) (UniProt P52895); experiment: Inhibition of recombinant AKR1C2 using 1-acenaphthenol as substrate at 10 uM by spectrophotometry; outline: as §1
T3 sequence (whole entry): T2 sequence (Q04828 whole entry) with T38V, R47H, L54V, C87S, V151M, R170H, Q172L

[4] = target: T4, Aldo-keto reductase family 1 member C1 (Homo sapiens) (UniProt Q04828); experiment: Inhibition of recombinant AKR1C1 using 1-acenaphthenol as substrate at 10 uM by spectrophotometry; outline: as §1
T4 sequence (whole entry): T2 sequence (Q04828 whole entry)

[5] = target: T5, Aldo-keto reductase family 1 member C3 (Homo sapiens, UniProt P42330); experiment: Inhibition of recombinant AKR1C3 using 1-acenaphthenol as substrate by spectrophotometry; outline: as §1
T5 sequence (P42330 whole entry): T1 sequence (whole entry)

[6] = target: T6, Aldo-keto reductase family 1 member C2 (Homo sapiens, UniProt P52895); experiment: Inhibition of recombinant AKR1C2 using 1-acenaphthenol as substrate by spectrophotometry; outline: as §1
T6 sequence (P52895 whole entry): T2 sequence (Q04828 whole entry) with T38V, R47H, L54V, C87S, V151M, R170H, Q172L

[7] = target: T6, Aldo-keto reductase family 1 member C2; experiment: Inhibition of recombinant AKR1C2 using S-tetralol as substrate by fluorimetry
Outline: (§2)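 Continuous NADP+-dependent oxidation of S-tetralol, read as NADPH fluorescence at 340/460 nm. Buffer was 100 mM phosphate pH 7.0 with 200 µM NADP+ and 4% DMSO. […] Enzyme was 111, 86, 95 and 184 nM respectively. Initial velocities were fitted to give IC50. Mean of two independent experiments.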

[8] = target: T2, Aldo-keto reductase family 1 member C1; experiment: Inhibition of recombinant AKR1C1 using S-tetralol as substrate by fluorimetry; outline: as §2
[9] = target: T5, Aldo-keto reductase family 1 member C3; experiment: Inhibition of recombinant AKR1C3 using S-tetralol as substrate by fluorimetry; outline: as §2
[10] = target: T7, Aldo-keto reductase family 1 member C4 (Homo sapiens, UniProt P17516); experiment: Inhibition of recombinant AKR1C4 using S-tetralol as substrate by fluorimetry
T7 sequence (P17516 whole entry): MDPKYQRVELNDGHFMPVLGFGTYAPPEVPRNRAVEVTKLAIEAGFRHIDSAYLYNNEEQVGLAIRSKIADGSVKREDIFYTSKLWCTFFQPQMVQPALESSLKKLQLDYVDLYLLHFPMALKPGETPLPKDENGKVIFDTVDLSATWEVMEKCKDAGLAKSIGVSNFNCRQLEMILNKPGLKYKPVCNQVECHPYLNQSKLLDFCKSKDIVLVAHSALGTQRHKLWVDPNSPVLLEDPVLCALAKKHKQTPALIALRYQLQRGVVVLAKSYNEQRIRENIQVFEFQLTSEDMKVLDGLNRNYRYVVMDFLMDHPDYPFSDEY
Outline: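 Continuous NADP+-dependent oxidation of S-tetralol, read as NADPH fluorescence at 340/460 nm. Buffer was 100 mM phosphate pH 7.0 with 200 µM NADP+ and 4% DMSO. Initial velocities were fitted to give IC50. Mean of two independent experiments.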

Homo sapiens [11] = organism: Homo sapiens; experiment: Selectivity ratio of IC50 for AKR1C1 to AKR1C3
Outline: (§3)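 Fold selectivity for AKR1C3 was calculated from IC50 values of the secondary assay. That assay followed fluorimetric NADP+-dependent S-tetralol oxidation at pH 7.0, with substrate at each isoform's Km.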

Homo sapiens [12] = organism: Homo sapiens; experiment: Selectivity ratio of IC50 for AKR1C4 to AKR1C3; outline: as §3
Homo sapiens [13] = organism: Homo sapiens; experiment: Selectivity ratio of IC50 for AKR1C2 to AKR1C3; outline: as §3

Compound | inhibition [1] | pIC50 [2] | inhibition [3] | inhibition [4] | pIC50 [5] | pIC50 [6] | pIC50 [7] | pIC50 [8] | pIC50 [9] | pIC50 [10] | Ratio IC50 (Homo sapiens [11]) | Ratio IC50 (Homo sapiens [12]) | Ratio IC50 (Homo sapiens [13])
COc1cc(NC(=O)c2cccc([N+](=O)[O-])c2)c(C(=O)O)cc1OC | 3.5% |  | inactive | 22.2% |  |  |  |  |  |  |  |  | 
O=C(Nc1ccc(Br)cc1C(=O)O)c1cccc(O)c1 | 89.6% |  | 16.7% | 21.6% | 5.72 |  | 4.20 | 4.00 | 6.46 | 4.52 | 286 | 86 | 180
COc1cc(NC(=O)c2cccc(O)c2)c(C(=O)O)cc1OC | 70.2% |  | 29.4% | 11.8% | 5.28 |  | 4.52 | 4.06 | 5.54 | 4.29 | 30 | 18 | 10
O=C(Nc1ccc(Cl)cc1C(=O)O)c1cccc(O)c1 | 77.8% |  | 6.7% | 17.4% | 5.66 |  | 4.30 | 4.29 | 6.51 | 4.70 | 164 | 65 | 162
CCOc1cccc(C(=O)Nc2ccc(Br)cc2C(=O)O)c1 | 19.1% | 4.69 | 36.8% | 31.9% |  | 4.77 |  |  |  |  |  |  | 
COc1cc(NC(=O)c2cccc(N)c2)c(C(=O)O)cc1OC | 5.6% |  | 20.2% | 18% |  |  |  |  |  |  |  |  | 
Cc1cc(Cl)cc(C(=O)O)c1NC(=O)c1cccc([N+](=O)[O-])c1 | inactive |  | 22.5% | inactive |  |  |  |  |  |  |  |  | 
Nc1cccc(C(=O)Nc2ccc(O)cc2C(=O)O)c1 | 5.6% |  | 28.7% | 9.7% |  |  |  |  |  |  |  |  | 

Next, values leading:

inhibition [1] | pIC50 [2] | inhibition [3] | inhibition [4] | pIC50 [5] | pIC50 [6] | pIC50 [7] | pIC50 [8] | pIC50 [9] | pIC50 [10] | Ratio IC50 (Homo sapiens [11]) | Ratio IC50 (Homo sapiens [12]) | Ratio IC50 (Homo sapiens [13]) | Compound
47.2% | 5.49 | 58.3% | 70.8% | 5.12 | 5.19 |  |  |  |  |  |  |  | CCCCOc1cc(C(=O)Nc2ccccc2C(=O)O)ccc1[N+](=O)[O-]
30.4% | 5.31 | 70.5% | 65.9% |  | 5.31 |  |  |  |  |  |  |  | CCCCOc1cccc(C(=O)Nc2ccc(Br)cc2C(=O)O)c1
87.9% |  | 10.4% | 11.8% | 5.59 |  | 4.38 | 4.45 | 6.08 |  |  |  |  | O=C(Nc1ccc([N+](=O)[O-])cc1C(=O)O)c1cccc(O)c1
3.4% |  | 23.4% | inactive |  |  |  |  |  |  |  |  |  | O=C(Nc1ccc(Cl)cc1C(=O)O)c1cccc([N+](=O)[O-])c1
1.9% |  | 31.6% | inactive |  |  |  |  |  |  |  |  |  | O=C(Nc1ccc(O)cc1C(=O)O)c1cccc([N+](=O)[O-])c1
5.6% | 5.08 | 33.6% | 53.2% |  | 4.81 |  |  |  |  |  |  |  | O=C(Nc1ccc(Br)cc1C(=O)O)c1ccc(F)c([N+](=O)[O-])c1
inactive |  | inactive | 8% |  |  |  |  |  |  |  |  |  | Nc1cccc(C(=O)Nc2ccccc2C(=O)O)c1
42.1% |  | inactive | inactive | 4.90 |  | 4.32 | < 4.00 | 5.28 |  | > 19 | > 19 | 9 | O=C(Nc1ccccc1C(=O)O)c1cccc(O)c1

Reference: ChEMBL document CHEMBL2069201, “N-Benzoyl anthranilic acid derivatives as selective inhibitors of aldo-keto reductase AKR1C3” (Bioorg Med Chem Lett, 2012)
